In ChEMBL document CHEMBL4118021, “Studies of TAK1-centered polypharmacology with novel covalent TAK1 inhibitors” (Bioorg Med Chem, 2017):

What was measured:
[1] = target: Serine/threonine-protein kinase Chk2 (Homo sapiens) (UniProt O96017); assay: Inhibition of CHK2 in human SKCO1 cells at 1 uM after 4 hrs using biotin labeled DLKPENVLLSSQEEDCLIK probe by mass-spectrometric analysis relative to control; format: cell-based
[2] = target: T1, Serine/threonine-protein kinase TAO3 (Homo sapiens) (UniProt Q9H2K8); assay: Inhibition of TAO3 in human SKCO1 cells at 1 uM after 4 hrs using biotin labeled DIKAGNILLTEPGQVK probe by mass-spectrometric analysis relative to control; format: cell-based
T1 sequence (whole entry): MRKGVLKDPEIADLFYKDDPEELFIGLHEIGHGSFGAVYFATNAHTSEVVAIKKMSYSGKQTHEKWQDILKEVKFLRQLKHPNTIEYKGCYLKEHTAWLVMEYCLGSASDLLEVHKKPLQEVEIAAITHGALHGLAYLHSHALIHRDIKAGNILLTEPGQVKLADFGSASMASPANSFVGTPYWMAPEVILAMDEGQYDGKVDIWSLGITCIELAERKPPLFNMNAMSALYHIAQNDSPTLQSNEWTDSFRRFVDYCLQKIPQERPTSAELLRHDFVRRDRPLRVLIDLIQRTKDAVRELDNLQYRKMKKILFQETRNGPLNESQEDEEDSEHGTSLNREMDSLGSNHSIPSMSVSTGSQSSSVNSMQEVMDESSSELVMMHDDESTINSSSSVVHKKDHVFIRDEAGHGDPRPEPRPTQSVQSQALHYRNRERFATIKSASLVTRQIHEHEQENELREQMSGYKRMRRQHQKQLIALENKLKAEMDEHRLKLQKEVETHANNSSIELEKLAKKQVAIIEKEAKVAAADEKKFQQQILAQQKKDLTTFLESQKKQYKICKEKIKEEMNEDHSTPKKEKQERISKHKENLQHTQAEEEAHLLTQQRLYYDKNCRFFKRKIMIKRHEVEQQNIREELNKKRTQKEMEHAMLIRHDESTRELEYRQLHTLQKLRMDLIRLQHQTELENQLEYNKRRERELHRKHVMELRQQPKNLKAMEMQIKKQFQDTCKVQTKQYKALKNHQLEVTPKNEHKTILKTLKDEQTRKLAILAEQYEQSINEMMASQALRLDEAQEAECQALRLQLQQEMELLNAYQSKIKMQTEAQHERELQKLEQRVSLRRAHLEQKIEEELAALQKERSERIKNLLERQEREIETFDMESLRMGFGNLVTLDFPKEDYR
Procedure, shortened: (§1)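 Live SK-CO-1 cells exposed to compound at 1 μM or DMSO for 4 h (KiNativ). Lysates then labeled with lysine-reactive ATP/ADP-biotin probe, and probe-labeled kinase peptides quantified by mass spectrometry. Percent inhibition of probe-dependent recovery calculated relative to DMSO-treated cells.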

[3] = target: Cyclin-dependent kinase 2 (Homo sapiens) (UniProt P24941); assay: Inhibition of CDK2 in human SKCO1 cells at 1 uM after 4 hrs using biotin labeled DLKPQNLLINTEGAIK probe by mass-spectrometric analysis relative to control; format: cell-based
[4] = target: Interferon-induced, double-stranded RNA-activated protein kinase (Homo sapiens) (UniProt P19525); assay: Inhibition of PKR in human SKCO1 cells at 1 uM after 4 hrs using biotin labeled DLKPSNIFLVDTK probe by mass-spectrometric analysis relative to control; format: cell-based; procedure, shortened: as §1
[5] = target: MAP/microtubule affinity-regulating kinase 3 (Homo sapiens) (UniProt P27448); assay: Inhibition of MARK3 in human SKCO1 cells at 1 uM after 4 hrs using biotin labeled DLKAENLLLDADMNIK probe by mass-spectrometric analysis relative to control; format: cell-based
[6] = target: Serine/threonine-protein kinase VRK2 (Homo sapiens) (UniProt Q86Y07); assay: Inhibition of VRK2 in human SKCO1 cells at 1 uM after 4 hrs using biotin labeled MLDVLEYIHENEYVHGDIKAANLLLYK probe by mass-spectrometric analysis relative to control; format: cell-based; procedure, shortened: as §1
[7] = target: RAF proto-oncogene serine/threonine-protein kinase (Homo sapiens) (UniProt P04049); assay: Inhibition of RAF1 in human SKCO1 cells at 1 uM after 4 hrs using biotin labeled DMKSNNIFLHEGLTVK probe by mass-spectrometric analysis relative to control; format: cell-based; procedure, shortened: as §1
[8] = target: Serine/threonine-protein kinase tousled-like 2 (Homo sapiens) (UniProt Q86UE8); assay: Inhibition of TLK2 in human SKCO1 cells at 1 uM after 4 hrs using biotin labeled YLNEIKPPIIHYDLKPGNILLVNGTACEIK probe by mass-spectrometric analysis relative to control; format: cell-based; procedure, shortened: as §1
[9] = target: Fibroblast growth factor receptor 1 (Homo sapiens) (UniProt P11362); assay: Inhibition of FGFR1 in human SKCO1 cells at 1 uM after 4 hrs using biotin labeled VAVKMLK probe by mass-spectrometric analysis relative to control; format: cell-based; details: pooled result: one value given for 4 cell lines, strains, targets or settings
[10] = target: T2, Serine/threonine-protein kinase Chk1 (Homo sapiens) (UniProt O14757); assay: Inhibition of CHK1 in human SKCO1 cells at 1 uM after 4 hrs using biotin labeled DIKPENLLLDER probe by mass-spectrometric analysis relative to control; format: cell-based
T2 sequence (whole entry): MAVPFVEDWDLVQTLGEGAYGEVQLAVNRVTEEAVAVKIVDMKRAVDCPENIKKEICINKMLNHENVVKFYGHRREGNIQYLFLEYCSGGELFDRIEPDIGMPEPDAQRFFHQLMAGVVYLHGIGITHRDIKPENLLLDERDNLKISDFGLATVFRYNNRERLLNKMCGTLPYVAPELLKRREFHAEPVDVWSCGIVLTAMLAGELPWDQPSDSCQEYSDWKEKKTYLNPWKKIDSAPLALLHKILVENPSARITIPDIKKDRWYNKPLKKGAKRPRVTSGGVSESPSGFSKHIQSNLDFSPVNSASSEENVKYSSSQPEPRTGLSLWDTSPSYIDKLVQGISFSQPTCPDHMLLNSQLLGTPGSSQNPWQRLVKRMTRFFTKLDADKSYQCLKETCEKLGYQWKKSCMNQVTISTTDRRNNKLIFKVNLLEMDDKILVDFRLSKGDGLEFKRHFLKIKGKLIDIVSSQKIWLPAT

[11] = target: Tyrosine-protein kinase Fes/Fps (Homo sapiens) (UniProt P07332); assay: Inhibition of FES in human SKCO1 cells at 1 uM after 4 hrs using biotin labeled LRADNTLVAVKSCR probe by mass-spectrometric analysis relative to control; format: cell-based
[12] = Increase in secretion of basic-FGF in TNFalpha activated RA patient-derived synovial fibroblasts at 0.6 to 3 uM preincubated for 3 hrs followed by TNFalpha stimulation measured after 18 hrs by sandwich immunoassay; details: human
Procedure, shortened: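 Primary RA patient synovial fibroblasts (donor RA2159) were seeded at 1000 cells/well, grown about 24 h, then starved overnight and again about 4 h in basal medium with 0.1% BSA. Cells were pre-incubated 3 h with inhibitor (0.6 or 3 μM) or DMSO, then stimulated 18 h with 10 ng/mL TNFα. Paired wells were pooled, in biological duplicate. Pooled supernatants were diluted 1:3 and read on Luminex bead sandwich immunoassays, with mock-medium background and spiked-ligand controls.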

Sequence of Serine/threonine-protein kinase tousled-like 2 (Homo sapiens) (Q86UE8 whole entry, looked up): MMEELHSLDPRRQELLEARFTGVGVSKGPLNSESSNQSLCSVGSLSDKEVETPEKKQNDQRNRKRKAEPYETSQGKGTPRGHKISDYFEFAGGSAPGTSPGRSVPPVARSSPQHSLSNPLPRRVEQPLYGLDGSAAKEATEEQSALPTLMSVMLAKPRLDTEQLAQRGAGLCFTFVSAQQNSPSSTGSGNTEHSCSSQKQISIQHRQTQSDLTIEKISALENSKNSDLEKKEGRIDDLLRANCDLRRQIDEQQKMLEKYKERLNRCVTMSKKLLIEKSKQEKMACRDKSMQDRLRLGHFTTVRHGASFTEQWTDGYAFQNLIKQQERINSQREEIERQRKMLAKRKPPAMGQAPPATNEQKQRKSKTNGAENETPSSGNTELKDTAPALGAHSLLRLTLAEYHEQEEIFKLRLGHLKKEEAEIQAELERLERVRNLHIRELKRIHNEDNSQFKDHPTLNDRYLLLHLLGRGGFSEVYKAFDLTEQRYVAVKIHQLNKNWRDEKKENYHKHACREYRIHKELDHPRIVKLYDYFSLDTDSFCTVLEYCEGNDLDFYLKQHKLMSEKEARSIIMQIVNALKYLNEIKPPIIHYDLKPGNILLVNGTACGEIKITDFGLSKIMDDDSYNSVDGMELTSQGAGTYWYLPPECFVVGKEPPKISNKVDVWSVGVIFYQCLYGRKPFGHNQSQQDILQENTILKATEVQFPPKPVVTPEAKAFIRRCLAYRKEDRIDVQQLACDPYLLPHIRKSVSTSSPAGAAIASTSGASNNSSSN
Sequence of MAP/microtubule affinity-regulating kinase 3 (Homo sapiens) (P27448 whole entry, looked up): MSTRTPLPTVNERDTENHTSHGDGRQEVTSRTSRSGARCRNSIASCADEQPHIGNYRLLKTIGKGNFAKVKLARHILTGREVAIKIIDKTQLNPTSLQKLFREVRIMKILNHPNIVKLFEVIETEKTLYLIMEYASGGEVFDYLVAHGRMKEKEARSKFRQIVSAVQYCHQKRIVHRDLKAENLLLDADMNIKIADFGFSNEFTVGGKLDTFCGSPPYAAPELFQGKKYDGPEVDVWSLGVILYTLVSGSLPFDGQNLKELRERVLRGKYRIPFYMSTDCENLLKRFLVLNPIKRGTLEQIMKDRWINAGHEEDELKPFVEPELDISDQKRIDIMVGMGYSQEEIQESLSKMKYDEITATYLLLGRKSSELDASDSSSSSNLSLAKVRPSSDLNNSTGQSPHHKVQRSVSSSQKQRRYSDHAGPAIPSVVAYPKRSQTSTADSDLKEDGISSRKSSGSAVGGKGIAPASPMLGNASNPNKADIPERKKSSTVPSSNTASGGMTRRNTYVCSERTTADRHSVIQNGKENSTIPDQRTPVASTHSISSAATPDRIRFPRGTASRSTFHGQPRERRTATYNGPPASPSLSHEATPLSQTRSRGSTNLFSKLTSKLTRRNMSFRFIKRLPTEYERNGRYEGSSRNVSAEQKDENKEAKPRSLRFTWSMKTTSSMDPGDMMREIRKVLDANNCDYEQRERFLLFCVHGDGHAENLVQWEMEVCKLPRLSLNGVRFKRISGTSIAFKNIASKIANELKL
Sequence of RAF proto-oncogene serine/threonine-protein kinase (Homo sapiens) (P04049 whole entry): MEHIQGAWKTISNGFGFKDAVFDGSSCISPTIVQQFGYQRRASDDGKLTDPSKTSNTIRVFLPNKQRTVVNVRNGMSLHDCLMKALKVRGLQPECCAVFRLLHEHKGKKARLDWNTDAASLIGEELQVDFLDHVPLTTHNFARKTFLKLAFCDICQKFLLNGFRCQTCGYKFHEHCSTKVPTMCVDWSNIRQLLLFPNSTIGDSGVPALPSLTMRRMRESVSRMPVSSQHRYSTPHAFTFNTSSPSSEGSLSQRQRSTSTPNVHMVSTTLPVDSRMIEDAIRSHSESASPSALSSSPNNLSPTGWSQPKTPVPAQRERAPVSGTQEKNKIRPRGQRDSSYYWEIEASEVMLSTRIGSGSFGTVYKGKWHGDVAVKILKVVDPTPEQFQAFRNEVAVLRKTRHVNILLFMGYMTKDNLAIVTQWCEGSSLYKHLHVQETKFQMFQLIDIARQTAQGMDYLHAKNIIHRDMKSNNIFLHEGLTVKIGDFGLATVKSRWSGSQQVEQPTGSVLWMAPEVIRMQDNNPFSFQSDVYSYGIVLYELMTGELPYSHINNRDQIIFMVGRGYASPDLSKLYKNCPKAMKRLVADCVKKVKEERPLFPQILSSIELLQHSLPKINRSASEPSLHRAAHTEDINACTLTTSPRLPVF
Sequence of Tyrosine-protein kinase Fes/Fps (Homo sapiens) (P07332 whole entry): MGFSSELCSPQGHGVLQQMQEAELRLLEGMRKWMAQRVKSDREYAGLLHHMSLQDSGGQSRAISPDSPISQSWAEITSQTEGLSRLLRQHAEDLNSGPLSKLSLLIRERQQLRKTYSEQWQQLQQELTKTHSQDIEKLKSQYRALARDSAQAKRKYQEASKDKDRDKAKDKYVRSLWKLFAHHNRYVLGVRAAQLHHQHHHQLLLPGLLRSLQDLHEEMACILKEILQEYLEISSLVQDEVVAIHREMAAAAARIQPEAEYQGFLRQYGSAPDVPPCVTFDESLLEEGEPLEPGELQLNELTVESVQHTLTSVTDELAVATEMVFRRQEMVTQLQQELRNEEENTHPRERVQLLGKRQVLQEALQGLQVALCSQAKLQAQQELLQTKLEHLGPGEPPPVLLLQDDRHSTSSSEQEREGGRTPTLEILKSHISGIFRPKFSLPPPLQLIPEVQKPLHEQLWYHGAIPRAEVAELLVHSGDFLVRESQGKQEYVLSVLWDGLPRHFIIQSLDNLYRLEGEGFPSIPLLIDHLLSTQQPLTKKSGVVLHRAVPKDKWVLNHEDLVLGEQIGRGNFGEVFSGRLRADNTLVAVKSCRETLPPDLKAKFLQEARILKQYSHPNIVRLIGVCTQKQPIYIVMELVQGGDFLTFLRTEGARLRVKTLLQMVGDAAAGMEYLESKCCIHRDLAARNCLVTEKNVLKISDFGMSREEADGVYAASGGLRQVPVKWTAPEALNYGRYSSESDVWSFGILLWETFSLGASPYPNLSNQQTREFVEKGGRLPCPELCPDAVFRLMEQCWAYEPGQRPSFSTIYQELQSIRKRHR
Sequence of Serine/threonine-protein kinase VRK2 (Homo sapiens) (Q86Y07 whole entry): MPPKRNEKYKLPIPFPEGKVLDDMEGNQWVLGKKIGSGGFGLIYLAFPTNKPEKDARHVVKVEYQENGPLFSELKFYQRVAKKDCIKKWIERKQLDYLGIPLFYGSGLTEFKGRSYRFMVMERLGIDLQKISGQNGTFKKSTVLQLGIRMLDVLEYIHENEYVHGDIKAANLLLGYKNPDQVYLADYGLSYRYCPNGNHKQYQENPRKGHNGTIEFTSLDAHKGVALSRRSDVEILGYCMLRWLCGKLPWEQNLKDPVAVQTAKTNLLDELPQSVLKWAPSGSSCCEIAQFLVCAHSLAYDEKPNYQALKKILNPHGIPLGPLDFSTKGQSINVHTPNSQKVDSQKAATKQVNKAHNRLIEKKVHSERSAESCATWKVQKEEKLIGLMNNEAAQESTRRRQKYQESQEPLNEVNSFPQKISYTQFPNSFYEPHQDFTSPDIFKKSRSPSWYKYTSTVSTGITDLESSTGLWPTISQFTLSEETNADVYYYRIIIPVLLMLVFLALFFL
Sequence of Serine/threonine-protein kinase Chk2 (Homo sapiens) (O96017 whole entry): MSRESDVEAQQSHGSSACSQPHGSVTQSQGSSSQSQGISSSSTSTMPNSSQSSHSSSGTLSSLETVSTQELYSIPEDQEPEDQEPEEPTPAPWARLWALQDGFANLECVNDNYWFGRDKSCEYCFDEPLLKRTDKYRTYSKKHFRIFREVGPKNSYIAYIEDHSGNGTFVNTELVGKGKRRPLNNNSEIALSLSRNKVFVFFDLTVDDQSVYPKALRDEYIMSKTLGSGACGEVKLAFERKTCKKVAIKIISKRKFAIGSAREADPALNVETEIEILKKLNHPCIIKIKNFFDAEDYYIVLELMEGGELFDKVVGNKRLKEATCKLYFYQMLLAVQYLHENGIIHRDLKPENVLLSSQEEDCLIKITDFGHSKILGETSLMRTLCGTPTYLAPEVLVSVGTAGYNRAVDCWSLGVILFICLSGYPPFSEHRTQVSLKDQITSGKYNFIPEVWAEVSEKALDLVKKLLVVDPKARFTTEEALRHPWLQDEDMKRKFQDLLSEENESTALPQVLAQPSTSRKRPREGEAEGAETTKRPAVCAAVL
Sequence of Interferon-induced, double-stranded RNA-activated protein kinase (Homo sapiens) (P19525 whole entry): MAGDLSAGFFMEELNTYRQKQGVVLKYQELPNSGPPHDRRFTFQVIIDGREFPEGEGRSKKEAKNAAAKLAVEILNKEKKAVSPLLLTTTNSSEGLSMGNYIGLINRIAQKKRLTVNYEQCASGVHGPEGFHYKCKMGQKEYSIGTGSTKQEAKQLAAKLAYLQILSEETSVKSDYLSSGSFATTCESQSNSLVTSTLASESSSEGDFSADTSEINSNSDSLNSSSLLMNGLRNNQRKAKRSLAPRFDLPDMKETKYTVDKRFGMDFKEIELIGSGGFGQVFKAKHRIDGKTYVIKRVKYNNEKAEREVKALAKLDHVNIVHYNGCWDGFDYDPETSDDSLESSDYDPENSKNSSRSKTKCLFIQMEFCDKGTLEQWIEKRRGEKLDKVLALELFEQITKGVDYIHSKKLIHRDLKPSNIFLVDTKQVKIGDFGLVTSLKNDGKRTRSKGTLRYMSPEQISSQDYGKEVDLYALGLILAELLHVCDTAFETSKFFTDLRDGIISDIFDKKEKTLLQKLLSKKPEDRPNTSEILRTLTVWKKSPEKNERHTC

Compound | inhibition [1] | inhibition [2] | inhibition [3] | inhibition [4] | inhibition [5] | inhibition [6] | inhibition [7] | inhibition [8] | inhibition [9] | inhibition [10] | inhibition [11] | Activity [12]
COc1cc(O)c2c(c1)/C=C/C[C@H](O)[C@H](O)C(=O)/C=C\C[C@H](C)OC2=O | 12.6% | 39.4% | 30% | -6.6% | 3.6% | 20.4% | 66.4% | -1.8% | 18.4% | 40.2% | 67.7% | Toxic
C=CC(=O)Nc1ccccc1Nc1nc(Nc2ccc(N3CCN(C)CC3)cc2)ncc1Cl | 8.5% | 13.1% | 18.7% | 2.6% | -7.2% | 10.3% | 65.6% | -2.7% | 33.7% | 53.8% | 77.3% | Toxic
C=CC(=O)Nc1ccccc1Oc1nc(Nc2cnn(CCOC)c2)ncc1Cl | -6.3% | 9.6% | 33.1% | 2.5% | -8.4% | 3.6% | 6.3% | 3.8% | 7.6% | 48.8% | 13.6% | Non-Toxic
